# Assay results gathered from unrelated publications.
# Lines come from different studies, so protocols differ.
# Effect on: cell growth or viability
Structure (SMILES),cell line,method,tested at,time,quantity,result
O=C1[O][Pt]2([NH][C@@H]3CCCC[C@H]3[NH]2)[O]C1=O,PNT2,MTT,,96 h,IC50,1300 nM
N.N.[Cl][Pt][Cl],CCD-18Co,ATP luminescence,,,GI50,1.1 µg/mL
CC[C@@]1(OC(=O)[C@@H](N)CCSC)C(=O)OCc2c1cc1n(c2=O)Cc2cc3cc4c(cc3nc2-1)OCO4,HepG2,MTT,,,IC50,113 nM
N.N.[Cl][Pt][Cl],A-431,SRB,,,EC50,1800 nM
C=CC(=O)Nc1cc(Nc2nccc(-c3cn(C)c4ccccc34)n2)c(OC)cc1N(C)CCN(C)C,NCI-H292,ATP luminescence,,72 h,GI50,3750 nM
CC[C@@]1(OC(=O)CN)C(=O)OCc2c1cc1n(c2=O)Cc2cc3cc4c(cc3nc2-1)OCO4,HepG2,MTT,,,IC50,25 nM
N.N.[Cl][Pt][Cl],HepG2,MTT,20 µM,,inhibition,88.5%
O=c1ccc2ccc3occc3c2o1,HepG2,WST-1,,48 h,IC50,13800 nM
CCOC(=O)C1=C(N)N(c2ccc(C(=O)OCC)cc2)C(O)=C(C#N)C12C(=O)Nc1ccccc12 (stereo not shown),HepG2,MTT,12.5 µM,24 h,viability,33.9%
CC[C@@]1(OC(=O)C(C)c2ccc(CC(C)C)cc2)C(=O)OCc2c1cc1n(c2=O)Cc2cc3cc4c(cc3nc2-1)OCO4 (stereo partly shown),HepG2,MTT,,,IC50,> 5000 nM
CC1=C(O)C(=O)C=C2C1=CC=C1[C@@]2(C)CC[C@@]2(C)[C@@H]3C[C@](C)(C(=O)O)CC[C@]3(C)CC[C@]12C,Huh-7,MTT,20 µM,,inhibition,77.3%
CC[C@H](C)[C@H](N)C(=O)O[C@]1(CC)C(=O)OCc2c1cc1n(c2=O)Cc2cc3cc4c(cc3nc2-1)OCO4,HepG2,MTT,,,IC50,98 nM
N[C@@H](Cc1ccc(N(CCCl)CCCl)cc1)C(=O)O,HepG2,CCK-8,,48 h,IC50,36500 nM
